Laboratory results: ChEMBL document CHEMBL4725343, “Medicinal Chemistry Optimization of a Diaminopurine Chemotype: Toward a Lead for Trypanosoma brucei Inhibitors” (J Med Chem, 2020)
One block for each compound: values may come before it.

Assays:
[1] = Distribution coefficient between octanol and aqueous buffer, logD of the compound in pH 7.4 buffer by UPLC-MS-based shake flask method; assay type: physicochemical; conditions: octanol/water
[2] = Apparent permeability across apical to basolateral side in human Caco2 cells after 2 hrs; assay type: ADME, cell-based; conditions: caco-2, 2 h
[3] = Apparent permeability across basolateral to apical side in human Caco2 cells after 2 hrs; assay type: ADME, cell-based; conditions: caco-2, 2 h
[4] = Apparent permeability across apical to basolateral side in human Caco2 cells assessed as drug recovery after 2 hrs; assay type: ADME, cell-based; conditions: caco-2, 2 h
[5] = Apparent permeability across basolateral to apical side in human Caco2 cells assessed as drug recovery after 2 hrs; assay type: ADME, cell-based; conditions: caco-2, 2 h
[6] = Cmax in NMRI mouse at 10 mg/kg, ip measured up to […]rs on day 1 by LC-MS/MS analysis; assay type: ADME, organism-based; parameters: route intraperitoneal, dose 10 mg/kg; conditions: in vivo
Procedure, shortened: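 Female NMRI mice, uninfected (n=3), received a single ip dose of 10 mg/kg at 10 mL/kg, in 1% DMSO/99% of 20% (w/v) SBEβ-CD in water. Tail-vein blood was collected into K2EDTA at 0.0833 to 24 h and diluted with an equal volume of water. Samples underwent liquid–liquid extraction with nifedipine as internal standard, followed by LC-MS/MS.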

[7] = Cmax in ABT-treated NMRI mouse at 30 mg/kg, ip measured up to 6 hrs on day 1 by LC-MS/MS analysis; assay type: ADME, organism-based; parameters: route intraperitoneal, dose 30 mg/kg/day, time <=6; conditions: in vivo
Procedure, shortened: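 Female NMRI mice, uninfected (n=3), were given ABT 50 mg/kg/day 1 h before each ip dose of 30 mg/kg/day, in a vehicle of 4% DMSO and 20% Captisol, as a 0.2 mL injection. Blood was sampled at 0.5, 2, 4 and 6 h on day 1. Samples underwent liquid–liquid extraction with nifedipine as internal standard, followed by LC-MS/MS.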

[8] = Cmax in ABT-treated NMRI mouse infected with Trypanosoma brucei brucei STIB795 at 30 mg/kg, ip measured up to 6 hrs on day 1 by LC-MS/MS analysis; assay type: ADME, organism-based; parameters: route intraperitoneal, dose 30 mg/kg/day, time <=6; conditions: in vivo
Procedure, shortened: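 Female NMRI mice were infected ip with 10^4 bloodstream-form T. b. brucei STIB795. From day 3 they received ABT 50 mg/kg/day 1 h before ip dosing at 30 mg/kg/day (n=3), in a vehicle of 4% DMSO and 20% Captisol, for 5 days. Blood was sampled at 0.5, 2, 4 and 6 h on day 1. Quantitation was by LC-MS/MS after liquid–liquid extraction with nifedipine as internal standard.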

[9] = Tmax in NMRI mouse at 10 mg/kg, ip measured up to 6 hrs on day 1 by LC-MS/MS analysis; assay type: ADME, organism-based; conditions: in vivo
Procedure, shortened: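 Uninfected female NMRI mice given 10 mg/kg ip at 10 mL/kg in 1% DMSO/99% of 20% (w/v) SBEβ-CD in water, n=3. Tail-vein blood collected into K2EDTA at 0.0833–24 h and diluted 1:1 with water. Extracted with internal standard nifedipine and quantified by LC-MS/MS.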

[10] = Tmax in ABT-treated NMRI mouse at 30 mg/kg, ip measured up to 6 hrs on day 1 by LC-MS/MS analysis; assay type: ADME, organism-based; conditions: in vivo, dose 30 mg/kg/day
Procedure, shortened: (§1)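 Female NMRI mice, infected with STIB795 or uninfected, pretreated with ABT 50 mg/kg po 1 h before 30 mg/kg ip. Vehicle 4% DMSO, 20% Captisol. Tail blood taken at 0.5, 2, 4 and 6 h on day 1 and diluted with water. Liquid–liquid extraction with nifedipine internal standard, then LC-MS/MS.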

[11] = Tmax in ABT-treated NMRI mouse infected with Trypanosoma brucei brucei STIB795 at 30 mg/kg, ip measured up to 6 hrs on day 1 by LC-MS/MS analysis; assay type: ADME, organism-based; conditions: in vivo, dose 30 mg/kg/day; procedure, shortened: as §1
[12] = AUC (0 to t) in NMRI mouse at 10 mg/kg, ip measured up to 6 hrs on day 1 by LC-MS/MS analysis; assay type: ADME, organism-based; parameters: route intraperitoneal, dose 10 mg/kg; conditions: in vivo
Procedure, shortened: (§2)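 Female NMRI mice, uninfected, single ip dose 10 mg/kg at 10 mL/kg in 1% DMSO/99% of 20% (w/v) SBEβ-CD (Captisol) in water. Tail-vein blood into K2EDTA at 0.0833, 0.25, 0.5, 1, 2, 4, 6, 8 and 24 h. Blood diluted 1:1 in water, liquid–liquid extraction with nifedipine internal standard, LC-MS/MS.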

[13] = AUC(0 to t) in ABT-treated NMRI mouse at 30 mg/kg, ip measured up to 6 hrs on day 1 by LC-MS/MS analysis; assay type: ADME, organism-based; parameters: route intraperitoneal, dose 30 mg/kg/day, time <=6; conditions: in vivo
Procedure, shortened: (§3)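 Uninfected female NMRI mice (n=3), oral 1-aminobenzotriazole 50 mg/kg/day 1 h before each ip dose of 30 mg/kg/day (0.2 mL; vehicle 4% DMSO, 20% Captisol). Blood sampled at 0.5, 2, 4 and 6 h on day 1. Samples processed by liquid–liquid extraction with nifedipine internal standard, then LC-MS/MS.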

[14] = AUC(0 to t) in ABT-treated NMRI mouse infected with Trypanosoma brucei brucei STIB795 at 30 mg/kg, ip measured up to 6 hrs on day 1 by LC-MS/MS analysis; assay type: ADME, organism-based; parameters: route intraperitoneal, dose 30 mg/kg/day, time <=6; conditions: in vivo
Procedure, shortened: (§4)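 Female NMRI mice infected ip with 10^4 bloodstream T. b. brucei STIB795 in TDB glucose. Dosing began day 3 after infection with parasitemia confirmed (n=3): oral ABT 50 mg/kg 1 h before ip 30 mg/kg (0.2 mL; 4% DMSO, 20% Captisol). Blood taken at 0.5, 2, 4, 6 h on day 1, extracted with nifedipine internal standard, LC-MS/MS.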

[15] = AUC in NMRI mouse at 10 mg/kg, ip measured up to 6 hrs on day 1 by LC-MS/MS analysis; assay type: ADME, organism-based; parameters: route intraperitoneal, dose 10 mg/kg; conditions: in vivo; procedure, shortened: as §2
[16] = AUC in ABT-treated NMRI mouse at 30 mg/kg, ip measured up to 6 hrs on day 1 by LC-MS/MS analysis; assay type: ADME, organism-based; parameters: route intraperitoneal, dose 30 mg/kg/day, time <=6; conditions: in vivo; procedure, shortened: as §3
[17] = AUC in ABT-treated NMRI mouse infected with Trypanosoma brucei brucei STIB795 at 30 mg/kg, ip measured up to 6 hrs on day 1 by LC-MS/MS analysis; assay type: ADME, organism-based; parameters: route intraperitoneal, dose 30 mg/kg/day, time <=6; conditions: in vivo; procedure, shortened: as §4

logD [1]: 3.1
SMILES: FC(F)(F)CNc1nc(Nc2ccsc2)nc2[nH]cnc12

SMILES: Cn1nccc1Nc1nc(NCC(F)(F)F)c2nc[nH]c2n1
logD [1]: 1.9 | Papp [2]: 5.8 10^-6 cm/s | Papp [3]: 44 10^-6 cm/s | Drug recovery [4]: 87% | Drug recovery [5]: 102% | Cmax [6]: 11.8 µM | Cmax [7]: 15767 ng/mL | Cmax [8]: 17267 ng/mL | Tmax [9]: 15 min | Tmax [10]: 30 min | Tmax [11]: 30 min | AUCt [12]: 5340 ng·h/mL | AUCt [13]: 51799 ng·h/mL | AUCt [14]: 77666 ng·h/mL | AUC [15]: 5350 ng·h/mL | AUC [16]: 52521 ng·h/mL | AUC [17]: 83443 ng·h/mL
